Test results: ChEMBL document CHEMBL1152865, “Synthesis and antimycobacterial activities of novel 6-nitroquinolone-3-carboxylic acids” (Eur J Med Chem, 2009)
Values after ≈ are worked out from the molar mass of the structure shown.

Key:
[1] = test system: Mycobacterium tuberculosis; experiment: Antibacterial activity against Mycobacterium tuberculosis H37Rv by agar dilution method; format: functional
How it was run: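 Agar dilution in Middlebrook 7H11 agar supplemented with OADC, following an approach similar to NCCLS guidance. MIC determined in duplicate.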

[2] = test system: Mycolicibacterium smegmatis; experiment: Antibacterial activity against Mycobacterium smegmatis ATCC 14468 by agar dilution method; format: functional
How it was run: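 Agar dilution on Middlebrook 7H11 agar with OADC supplement, following an NCCLS-type procedure; MIC read in duplicate.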

[3] = Cytotoxicity against african green monkey Vero cells after 72 hrs by MTT assay; format: cell-based; conditions: chlorocebus sabaeus
How it was run: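 Cells exposed to compound for 72 h; viability from cellular MTT conversion to formazan; CC50 derived.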

[4] = Inhibition of Mycobacterium smegmatis DNA gyrase assessed as inhibition of relaxed circular pUC18 supercoiling activity by agarose gel electrophoresis; set-up: species or system Mycolicibacterium smegmatis
How it was run: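 Gyrase purified from M. smegmatis, pre-incubated with compound in DMSO. Then 400 ng relaxed pUC18 added in 35 mM Tris-HCl pH 7.5, 5 mM MgCl2, 25 mM potassium glutamate, 2 mM spermidine, 2 mM ATP, BSA, yeast tRNA and 5% glycerol. Incubated 30 min at 37 °C; read-out by agarose gel electrophoresis. Ciprofloxacin and 5% DMSO reactions run as controls.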

Row | SMILES | MIC [1] [µM] | MIC [2] [µM] | CC50 at 72 h [3] [µM] | IC50 [4] [µg/mL]
1 | O=C(O)c1cn2c(n1)CN(c1cc3c(cc1[N+](=O)[O-])c(=O)c(C(=O)O)cn3C1CC1)CC2 | 1.78 (≈ 0.782 µg/mL) | 7.12 (≈ 3.13 µg/mL) | 142 | –
2 | O=C(O)c1cn(-c2ccc(F)cc2)c2cc(N3CCC4(CC3)OCCO4)c([N+](=O)[O-])cc2c1=O | 6.67 (≈ 3.13 µg/mL) | 26.6 (≈ 12.5 µg/mL) | – | –
3 | CC(C)(C)n1cc(C(=O)O)c(=O)c2cc([N+](=O)[O-])c(N3CCC(n4c(=O)[nH]c5cc(Cl)ccc54)CC3)cc21 | 5.79 (≈ 3.13 µg/mL) | 23.1 (≈ 12.5 µg/mL) | – | –
4 | CN1CCN(c2cc3c(cc2[N+](=O)[O-])c(=O)c(C(=O)O)cn3-c2ccc(F)cc2)CC1c1ccccc1 (stereo unspecified) | 6.23 (≈ 3.13 µg/mL) | 24.9 (≈ 12.5 µg/mL) | – | –
5 | O=C(O)c1cn(-c2ccc(F)cc2)c2cc(N3CCN(Cc4ccc5c(c4)OCO5)CC3)c([N+](=O)[O-])cc2c1=O | 2.85 (≈ 1.56 µg/mL) | 22.9 (≈ 12.5 µg/mL) | – | –
6 | COc1ccc(CC2C3=C(CCCC3)CCN2c2cc3c(cc2[N+](=O)[O-])c(=O)c(C(=O)O)cn3C2CC2)cc1 (stereo unspecified) | 3.04 (≈ 1.61 µg/mL) | 24.3 (≈ 12.9 µg/mL) | – | –
7 | COc1ccc(CC2C3=C(CCCC3)CCN2c2cc3c(cc2[N+](=O)[O-])c(=O)c(C(=O)O)cn3-c2ccc(F)cc2)cc1 (stereo unspecified) | 5.36 (≈ 3.13 µg/mL) | 21.4 (≈ 12.5 µg/mL) | – | –
8 | Cc1onc(-c2c(F)cccc2F)c1C(=O)N1CCN(c2cc3c(cc2[N+](=O)[O-])c(=O)c(C(=O)O)cn3C2CC2)CC1 | 2.69 (≈ 1.56 µg/mL) | 10.8 (≈ 6.25 µg/mL) | – | –
9 | CCN(CC)C(=O)C1CCCN(c2cc3c(cc2[N+](=O)[O-])c(=O)c(C(=O)O)cn3C(C)(C)C)C1 (stereo unspecified) | 6.62 (≈ 3.13 µg/mL) | 26.4 (≈ 12.5 µg/mL) | – | –
10 | CC(C)(C)n1cc(C(=O)O)c(=O)c2cc([N+](=O)[O-])c(N3CCN(Cc4ccc5c(c4)OCO5)CC3)cc21 | 3.07 (≈ 1.56 µg/mL) | 24.6 (≈ 12.5 µg/mL) | – | –
11 | O=C(O)c1cn(C2CC2)c2cc(N3CCSCC3)c([N+](=O)[O-])cc2c1=O | 4.17 (≈ 1.57 µg/mL) | 33.3 (≈ 12.5 µg/mL) | – | –
12 | CCN(CC)C(=O)C1CCCN(c2cc3c(cc2[N+](=O)[O-])c(=O)c(C(=O)O)cn3C2CC2)C1 (stereo unspecified) | 3.42 (≈ 1.56 µg/mL) | 6.86 (≈ 3.13 µg/mL) | – | –
13 | O=C(O)c1cn(-c2ccc(F)cc2)c2cc(N3CCC(O)(c4ccc(Cl)cc4)CC3)c([N+](=O)[O-])cc2c1=O | 5.82 (≈ 3.13 µg/mL) | 23.2 (≈ 12.5 µg/mL) | – | –
14 | Cc1onc(-c2c(F)cccc2F)c1C(=O)N1CCN(c2cc3c(cc2[N+](=O)[O-])c(=O)c(C(=O)O)cn3-c2ccc(F)cc2)CC1 | 4.94 (≈ 3.13 µg/mL) | 19.7 (≈ 12.5 µg/mL) | – | –
15 | CC(C)(C)n1cc(C(=O)O)c(=O)c2cc([N+](=O)[O-])c(N3CCC(O)(c4ccc(Cl)cc4)CC3)cc21 | 6.26 (≈ 3.13 µg/mL) | 25 (≈ 12.5 µg/mL) | – | –
16 | O=C(O)c1cn(C2CC2)c2cc(N3CCC(O)(c4ccc(Cl)cc4)CC3)c([N+](=O)[O-])cc2c1=O | 0.81 (≈ 0.392 µg/mL) | 3.22 (≈ 1.56 µg/mL) | 129 | 5 (≈ 10.3 µM)
17 | O=C(O)c1cn(C2CC2)c2cc(N3CCC4(CC3)OCCO4)c([N+](=O)[O-])cc2c1=O | 3.76 (≈ 1.56 µg/mL) | 15.1 (≈ 6.25 µg/mL) | – | –
18 | CC(C)(C)n1cc(C(=O)O)c(=O)c2cc([N+](=O)[O-])c(N3CCn4cc(C(=O)O)nc4C3)cc21 | 6.87 (≈ 3.13 µg/mL) | 54.9 (≈ 25 µg/mL) | – | –
19 | O=C(O)c1cn(-c2ccc(F)cc2)c2cc(N3CCC(N4CCCCC4)CC3)c([N+](=O)[O-])cc2c1=O | 6.33 (≈ 3.13 µg/mL) | 25.3 (≈ 12.5 µg/mL) | – | –
20 | CCN(CC)C(=O)C1CCCN(c2cc3c(cc2[N+](=O)[O-])c(=O)c(C(=O)O)cn3-c2ccc(F)cc2)C1 (stereo unspecified) | 6.13 (≈ 3.13 µg/mL) | 24.5 (≈ 12.5 µg/mL) | – | –
21 | O=C(O)c1cn(-c2ccc(F)cc2)c2cc(N3CCC(n4c(=O)[nH]c5cc(Cl)ccc54)CC3)c([N+](=O)[O-])cc2c1=O | 5.42 (≈ 3.13 µg/mL) | 43.3 (≈ 25 µg/mL) | – | –
22 | Cc1onc(-c2c(F)cccc2F)c1C(=O)N1CCN(c2cc3c(cc2[N+](=O)[O-])c(=O)c(C(=O)O)cn3C(C)(C)C)CC1 | 2.62 (≈ 1.56 µg/mL) | 10.5 (≈ 6.25 µg/mL) | 105 | 30 (≈ 50.4 µM)
23 | CC(C)(C)n1cc(C(=O)O)c(=O)c2cc([N+](=O)[O-])c(N3CCSCC3)cc21 | 7.99 (≈ 3.13 µg/mL) | 31.9 (≈ 12.5 µg/mL) | – | –
